Active and inactive are the calls of the source. No cut-off for these calls is given here.
How the values were obtained:
[1] = tested on: SK-N-SH; assay: Cytotoxicity against human SK-N-SH cells after 48 hrs; type: functional, cell-based
Method in brief: (§1)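 Cells were seeded at 5 × 10^5 per T75 flask and grown to about 80% confluency. Lines were NB (IMR-32, SH-SY5Y, SMS-KCNR, SK-N-SH) or primary human lung fibroblasts (LF1, passage 10). Cells were exposed to 2.5–40 μM drug for 48 hrs and viability was read by MTS. Triplicates were run, and values are mean ± SD of a representative experiment as % viability of untreated cells.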

[2] = tested on: SMS-KCNR; assay: Cytotoxicity against SMS-KCNR cells after 48 hrs by MTS assay; type: functional, cell-based; details: Homo sapiens; method in brief: as §1
[3] = tested on: IMR-32; assay: Cytotoxicity against IMR32 cells after 48 hrs by MTS assay; type: functional, cell-based; details: Homo sapiens; method in brief: as §1
[4] = tested on: SH-SY5Y; assay: Cytotoxicity against SH-SY5Y cells after 48 hrs by MTS assay; type: functional, cell-based; details: Homo sapiens; method in brief: as §1
[5] = target: RAC-alpha serine/threonine-protein kinase (Homo sapiens) (UniProt P31749); assay: Inhibition of AKT in SMS-KCNR cells after 36 hrs by Western blotting; type: cell-based
Method in brief: (§2)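 SMS-KCNR cells at about 80% confluency were treated with 3 μM drug for the indicated times, then lysed in NP-40 buffer with protease and phosphatase inhibitors. Lysates (50 μg protein per lane) were run on 12% SDS-PAGE and blotted to PVDF. Blots were blocked in 5% milk and probed overnight at 4 °C with 1:1000 primary antibodies in 5% BSA. Targets were phospho and total JNK, p38 and Akt, pro and active caspase-3, -8 and -9, and cleaved PARP-1, with β-actin as loading control.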

[6] = Cytotoxicity against lung fibroblast cells after 48 hrs by MTS assay; type: cell-based; details: human; method in brief: as §1
[7] = target: MAP kinase p38 (Homo sapiens) (UniProt O15264+Q15759+Q16539+P53778); assay: Effect on p38 activation in SMS-KCNR cells after 1 hr by Western blotting; type: cell-based; method in brief: as §2
[8] = tested on: SMS-KCNR; assay: Effect on JNK activation in SMS-KCNR cells after 1 hr by Western blotting; type: cell-based; details: Homo sapiens; method in brief: as §2
[9] = tested on: SMS-KCNR; assay: Induction of apoptosis in SMS-KCNR cells assessed as increase in caspase 3 activation by Western blotting; type: functional, cell-based; details: Homo sapiens; method in brief: as §2
[10] = tested on: SMS-KCNR; assay: Induction of apoptosis in SMS-KCNR cells assessed as increase in caspase 8 activation by Western blotting; type: functional, cell-based; details: Homo sapiens; method in brief: as §2
[11] = tested on: SMS-KCNR; assay: Induction of apoptosis in SMS-KCNR cells assessed as increase in caspase 9 activation by Western blotting; type: functional, cell-based; details: Homo sapiens; method in brief: as §2
[12] = tested on: SMS-KCNR; assay: Induction of apoptosis in SMS-KCNR cells assessed as increase in PARP1 activation by Western blotting; type: functional, cell-based; details: Homo sapiens; method in brief: as §2
[13] = tested on: SMS-KCNR; assay: Inhibition of cell proliferation of SMS-KCNR cells […] after 48 hrs by BrdU assay; type: functional, cell-based; details: Homo sapiens
Method in brief: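 SMS-KCNR cells were plated at 5 × 10^3 per well, attached overnight, and treated with 300 nM–5 μM drug for 48 hrs. BrdU (10 μM final) was added for a further 6 hrs. Fixed cells were incubated with anti-BrdU–peroxidase for 2 hrs at 37 °C, developed with TMB, stopped with sulfuric acid, and read at 450 nm after blank subtraction. Triplicates were run, expressed as % of untreated absorbance.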

[14] = Cell cycle arrest in SMS-KCNR cells by accumulation at G0/G1 phase at 3 uM after 12 hrs by flow cytometry; type: functional, cell-based; details: Homo sapiens
Method in brief: (§3)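 Cells were plated in 100 mm dishes at 7.5 × 10^5 per dish, left to attach overnight, then exposed to 3.0 μM drug for 12 or 24 hrs. Floating and scraped adherent cells were pooled and fixed in ice-cold 70% ethanol for 30 min. They were stained with 50 μg/mL propidium iodide plus 100 μg/mL RNase, 30 min at 37 °C in the dark. Flow cytometry read 10,000 gated single-cell events per sample. Results are given as % of cells per sub-population, with sub-G0/G1 taken as apoptotic.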

[15] = Cell cycle arrest in SMS-KCNR cells by accumulation at S phase at 3 uM after 12 hrs by flow cytometry; type: functional, cell-based; details: Homo sapiens; method in brief: as §3
[16] = Cell cycle arrest in SMS-KCNR cells by accumulation at G2/M phase at 3 uM after 12 hrs by flow cytometry; type: functional, cell-based; details: Homo sapiens; method in brief: as §3
[17] = Induction of apoptosis in SMS-KCNR cells at 3 uM after 12 hrs by flow cytometry; type: functional, Homo sapiens; method in brief: as §3
[18] = Cell cycle arrest in SMS-KCNR cells by accumulation at G0/G1 phase at 3 uM after 24 hrs by flow cytometry; type: functional, cell-based; details: Homo sapiens; method in brief: as §3
[19] = Cell cycle arrest in SMS-KCNR cells by accumulation at S phase at 3 uM after 24 hrs by flow cytometry; type: functional, cell-based; details: Homo sapiens; method in brief: as §3
[20] = Cell cycle arrest in SMS-KCNR cells by accumulation at G2/M phase at 3 uM after 24 hrs by flow cytometry; type: functional, cell-based; details: Homo sapiens; method in brief: as §3
[21] = Induction of apoptosis in SMS-KCNR cells at 3 uM after 24 hrs by flow cytometry; type: functional, Homo sapiens; method in brief: as §3
[22] = tested on: SMS-KCNR; assay: Cytotoxicity against SMS-KCNR cells at 2.5 uM to 5.0 uM after 48 hrs by MTS assay; type: functional, cell-based; details: Homo sapiens; method in brief: as §1
[23] = tested on: SMS-KCNR; assay: Reduction of SMS-KCNR cell viability at 5 uM after 48 hrs in presence of Z-VAD-FM; type: functional, cell-based; details: Homo sapiens
Method in brief: (§4)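 SMS-KCNR cells were pre-incubated for 2 hrs with 40 μM caspase inhibitor (Z-VAD-FM, Z-DEVD-FMK, Z-IETD-FMK or Z-LEHD-FMK). Drug was then added at 5.0 μM for 48 hrs and viability measured. Triplicates were run, and values are mean ± SD of a representative experiment as % viability of untreated cells.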

[24] = tested on: SMS-KCNR; assay: Reduction of SMS-KCNR cell viability at 5 uM after 48 hrs in presence of Z-DEVD-FMK; type: functional, cell-based; details: Homo sapiens; method in brief: as §4
[25] = tested on: SMS-KCNR; assay: Reduction of SMS-KCNR cell viability at 5 uM after 48 hrs in presence of Z-IETD-FMK; type: functional, cell-based; details: Homo sapiens; method in brief: as §4
[26] = tested on: SMS-KCNR; assay: Reduction of SMS-KCNR cell viability at 5 uM after 48 hrs in presence of Z-LEHD-FMK; type: functional, cell-based; details: Homo sapiens; method in brief: as §4

Chain of RAC-alpha serine/threonine-protein kinase (Homo sapiens) (P31749 whole entry): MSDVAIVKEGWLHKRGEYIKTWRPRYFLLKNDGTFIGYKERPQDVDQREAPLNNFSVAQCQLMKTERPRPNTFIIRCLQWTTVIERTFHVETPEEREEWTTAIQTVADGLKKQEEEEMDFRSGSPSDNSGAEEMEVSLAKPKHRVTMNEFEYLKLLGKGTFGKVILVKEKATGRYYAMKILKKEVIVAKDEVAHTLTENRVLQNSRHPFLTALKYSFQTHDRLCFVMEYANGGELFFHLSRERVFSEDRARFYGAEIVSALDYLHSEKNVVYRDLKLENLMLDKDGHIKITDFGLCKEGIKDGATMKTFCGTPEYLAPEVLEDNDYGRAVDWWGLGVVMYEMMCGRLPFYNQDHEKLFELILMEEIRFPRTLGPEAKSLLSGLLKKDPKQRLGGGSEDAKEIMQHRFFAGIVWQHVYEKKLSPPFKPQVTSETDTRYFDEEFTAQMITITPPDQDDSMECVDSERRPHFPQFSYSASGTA

For `S=C=NCCc1c[nH]c2ccc(OCc3ccccc3)cc12`, the IC50 [1] was under 2500 nM, the Activity [2] was “Dose-dependent effect” and the Activity [3] was “Dose-dependent effect”. The Activity [4] was “Dose-dependent effect”.

With `Cc1cccc2c(CCN=C=S)c[nH]c12` the IC50 [1] was under 2500 nM, the Activity [5] was “Active” and the Activity [2] was “Dose-dependent effect”. For the same molecule, the Activity [3] was “Dose-dependent effect”, the Activity [4] was “Dose-dependent effect” and the Activity [6] was “Not Active”. The Activity [7] was “Active”, the Activity [8] was “Active” and the Activity [9] was “Active”. For the same molecule, the Activity [10] was “Active”, the Activity [11] was “Active” and the Activity [12] was “Active”. The Activity [13] was “Active”, the Activity [14] was 66.4% and the Activity [15] was 7.3%. The Activity [16] was 26.3%, the Activity [17] was 19.7% and the Activity [18] was 68.9%. It also gave an Activity [19] of 6.5%, an Activity [20] of 24.5% and an Activity [21] of 18.8%. For the same molecule, the Activity [22] was “Active”, the Activity [23] was “Active” and the Activity [24] was “Active”. For the same molecule, the Activity [25] was “Active” and the Activity [26] was “Active”.

Source: ChEMBL document CHEMBL1137504, “Effect of indole ethyl isothiocyanates on proliferation, apoptosis, and MAPK signaling in neuroblastoma cell lines” (Bioorg Med Chem Lett, 2007)
